Consider six compounds from ChEMBL document CHEMBL3351346, “Design, synthesis, structure-function relationship, bioconversion, and pharmacokinetic evaluation of ertapenem prodrugs” (J Med Chem, 2014).

Data set [1] can be described thus: Stability in rat plasma assessed as compound remaining at 50 uM at 37 degC after 60 mins by LC-MS/MS method. Type of data set: ADME, cell-free. Particulars: read-out: Stability. The gist of the method: (§1)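 Prodrugs were incubated in rat or human plasma for 60 min. Disappearance of prodrug and concomitant appearance of ertapenem were followed by LC-MS/MS, and in selected cases monoesters from partial hydrolysis were also monitored. Ertapenem itself was incubated the same way as a control.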

Data set [2] is described as follows: Stability in human plasma assessed as compound remaining at 50 uM at 37 degC after 60 mins by LC-MS/MS method. Type of data set: ADME, cell-free. Particulars: read-out: Stability. The gist of the method:
as §1

The nature of data set [3]: Stability in pH 2.0 simulated gastric fluid assessed as compound degradation to beta-lactam ring open products at 1 uM after 60 mins by LC-MS/MS method. It is filed as ADME. Particulars: read-out: Drug degradation. The gist of the method:
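Incubation was in simulated gastric fluid (SGF, pH 2.0) for 60 min, with loss to the β-lactam ring-opened product measured by LC-MS/MS.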

A short description of data set [4]: Stability in pH 6.5 simulated gastrointestinal fluid assessed as compound remaining at 50 uM after 3 hrs by LC-MS/MS method. Type of data set: ADME. As to conditions: read-out: Stability. A digest of the protocol: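 Compounds at 50 μM were incubated in fasted-state simulated intestinal fluid (FaSSIF, pH 6.5) for over 3 h. Percent remaining was determined by LC-MS/MS.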

Data set [5] in a line: Stability in pH 7.4 phosphate buffer assessed as compound remaining at 50 uM after 3 hrs by LC-MS/MS method. It is filed as physicochemical. Particulars: read-out: Stability.
Data set [6] is described as follows: AUC (0 to 8 hrs) in fasted Beagle dog at 10 mg/kg dosed through intraduodenal route by LC-MS/MS method. Also on record: time < 8 hr, dose 10 mg/kg, route intraduodenal. It is filed as ADME, organism-based, Canis lupus familiaris, Plasma. As to conditions: Beagle, plasma. A digest of the protocol:
(§2)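 Prodrugs were given intraduodenally to bypass stomach acid. Plasma was sampled at intervals over 8 h, and parent prodrug, the two monoester metabolites and ertapenem were quantified by LC-MS/MS. The lower limit of quantitation was 5 nM. AUC(0–8) was used, and it differed from AUC(0–∞) by ±20%. Vehicles were 30% Captisol or 0.5% methylcellulose, as solution or suspension depending on compound.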

Data set [7] has as its system Canis familiaris. Description: AUC (0 to 8 hrs) in fasted Beagle dog assessed as ertapenem level at 10 mg/kg dosed through intraduodenal route by LC-MS/MS method. Type of data set: ADME, organism-based, Canis lupus familiaris, Plasma. Details: time < 8 hr, dose 10 mg/kg, route intraduodenal. As to conditions: in vivo, other. A digest of the protocol: as §2
In data set [8] the test system is Canis familiaris. Description: AUC (0 to 8 hrs) in fasted Beagle dog assessed as 8-OH, C-3 ester level at 10 mg/kg dosed through intraduodenal route by LC-MS/MS method. Type of data set: ADME, organism-based, Canis lupus familiaris, Plasma. Also on record: time < 8 hr, dose 10 mg/kg, route intraduodenal. Particulars: in vivo, other. The gist of the method: as §2

In data set [9] the test system is Canis familiaris. Description: AUC (0 to 8 hrs) in fasted Beagle dog assessed as 8-OH, benzoate ester level at 10 mg/kg dosed through intraduodenal route by LC-MS/MS method. Type of data set: ADME, organism-based, Canis lupus familiaris, Plasma. Details: time < 8 hr, dose 10 mg/kg, route intraduodenal. As to conditions: in vivo, other. A digest of the protocol:
as §2

Data set [10] concerns Canis familiaris. As to the kind of experiment: Oral bioavailability in fasted Beagle dog assessed as ertapenem level at 10 mg/kg dosed through intraduodenal route by LC-MS/MS method. As to conditions: in vivo. Type of data set: ADME, organism-based, Canis lupus familiaris. A digest of the protocol:
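After intraduodenal dosing, plasma over 8 h was analysed by LC-MS/MS. Bioavailability was calculated as dose-normalized AUC of ertapenem formed from the prodrug divided by dose-normalized AUC of ertapenem dosed iv. Vehicle was 30% Captisol or 0.5% methylcellulose.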

Data set [11] relates to Canis familiaris. As to the kind of experiment: Oral bioavailability in fasted Beagle dog assessed as assessed as ertapenem and monoetser metabolites level at 10 mg/kg dosed through intraduodenal route by LC-MS/MS method. Type of data set: ADME, organism-based, Canis lupus familiaris. Particulars: in vivo. A digest of the protocol:
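Total absorption followed intraduodenal dosing with LC-MS/MS of plasma over 8 h. It was calculated as the combined dose-normalized AUC of circulating parent prodrug, ertapenem and two monoesters, divided by dose-normalized AUC of ertapenem given iv. Vehicle was 30% Captisol or 0.5% methylcellulose.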

`COC(=O)C1=C(S[C@@H]2CN[C@H](C(=O)Nc3cccc(C(=O)OC)c3)C2)[C@H](C)[C@@H]2[C@@H]([C@@H](C)O)C(=O)N12`: the remaining at 1 h, 50 µM in data set [1] and in data set [2] was 0% in each case. Also, the degraded at 1 h, 1 µM in data set [3] is over 25%. The remaining at 3 h, 50 µM in [4] and in data set [5] was over 95% throughout. The AUC(0-t) at 8 h in data set [6] came to 0.8 µM·h. For the same compound, the figures for the AUC in [7], in [8] and in data set [9] were 12 µM·h, 3.9 µM·h and 3.6 µM·h, respectively. For the same compound, the F is 14.3% in data set [10] and 24.2% in [11].
Turning to `CCCCOC(=O)C1=C(S[C@@H]2CN[C@H](C(=O)Nc3cccc(C(=O)OCCCC)c3)C2)[C@H](C)[C@@H]2[C@@H]([C@@H](C)O)C(=O)N12`, the remaining at 1 h, 50 µM in data set [1] amounted to 2%; in [2] it was 1%. Further, in [3], the degraded at 1 h, 1 µM was over 25%. Besides, the remaining at 3 h, 50 µM in [4] and in data set [5] was over 95% each time. For the same compound, in data set [6], the AUC(0-t) at 8 h was found to be 2.8 µM·h. In data set [7], the AUC is 9.4 µM·h. In addition, the F was 13.1% in data set [10] and 16.9% in data set [11].
In the case of `CCCOC(=O)C1=C(S[C@@H]2CN[C@H](C(=O)Nc3cccc(C(=O)OCCC)c3)C2)[C@H](C)[C@@H]2[C@@H]([C@@H](C)O)C(=O)N12`, the results for the remaining at 1 h, 50 µM in data set [1] and in data set [2] were 0% and 7%, respectively. The degraded at 1 h, 1 µM in data set [3] is over 25%. The remaining at 3 h, 50 µM in [4] and in data set [5] was over 95% each time. In data set [6], this compound came in with an AUC(0-t) at 8 h of 1 µM·h. Besides, the AUC in [7] is 7.3 µM·h. Besides, the F in data set [10] came to 9.8%; in data set [11], 11%.
As to `CC(=O)O[C@H](C)[C@H]1C(=O)N2C3=C(S[C@@H]4CN[C@@H](C4)C(=O)Nc4cccc(c4)C(=O)OCOCOC3=O)[C@H](C)[C@H]12`, the remaining at 1 h, 50 µM is 0% in data set [1] and 30% in [2]. Also, the degraded at 1 h, 1 µM in data set [3] was over 25%. Besides, the remaining at 3 h, 50 µM in data set [4] and in data set [5] was over 95% in each case. The same compound returned an AUC(0-t) at 8 h in data set [6] of 0.1 µM·h. Besides, the AUC in data set [7] was determined as 10.1 µM·h. Also, the F is recorded as 13.4% in [10] and 16% in [11].
For the compound `CCOC(=O)C1=C(S[C@@H]2CN[C@H](C(=O)Nc3cccc(C(=O)OCC)c3)C2)[C@H](C)[C@@H]2[C@@H]([C@@H](C)OC(C)=O)C(=O)N12`, the remaining at 1 h, 50 µM came out at 0% in data set [1] and 37% in data set [2]. Besides, the degraded at 1 h, 1 µM in data set [3] was over 25%. In addition, the remaining at 3 h, 50 µM in data set [4] and in data set [5] was over 95% in each case. The compound further showed an AUC(0-t) at 8 h in data set [6] of under 0.1 µM·h. For the same compound, the AUC in data set [7] came to 11.3 µM·h; in data set [8] it was 1.8 µM·h; in data set [9], 2.2 µM·h. Moreover, the figures for the F in data set [10] and in data set [11] were 15.4% and 23.3%, respectively.
Take `CCCCCCCCOC(=O)C1=C(S[C@@H]2CN[C@H](C(=O)Nc3cccc(C(=O)OCCCCCCCC)c3)C2)[C@H](C)[C@@H]2[C@@H]([C@@H](C)O)C(=O)N12`: the remaining at 1 h, 50 µM in data set [1] worked out at 4%; in [2], 80%. The degraded at 1 h, 1 µM in data set [3] is over 25%. Also, the remaining at 3 h, 50 µM in data set [4] and in data set [5] was over 95% throughout. In data set [6], this compound yielded an AUC(0-t) at 8 h of 0.6 µM·h. In data set [7] (BLD = below limit of detection), the AUC entry is listed as “BLD”. The F entry in [10] (BLD = below limit of detection) is “BLD”; in data set [11] it was 1.1%.
